{
  "source": "paper PMC3983399",
  "about": "(Journal of Medicinal Chemistry, 2014)",
  "key": {"M14 melanoma cell line": {"test_system": "M14 melanoma cell line", "assay": "CellTiter-Glo viability assay, M14 cells", "format": "cell-based", "method_in_brief": "(§1)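 Cells plated at 1250/well in serum-free medium (F12 for CHO-K1 and A549, DMEM for M14). Compounds given as 10-point 1:3 dilution series starting at 300 µM before addition, with gefitinib as assay control. Incubated 72 h at 37 °C, 5% CO2. CellTiter-Glo added, 15 min at room temperature, luminescence read. Normalized to media-only (0%) and 1% DMSO-treated cells (100%). Percent inhibition is the mean of three experiments ± SD.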"}, "[1]": {"test_system": "SKMEL-28 melanoma cell line", "assay": "Hexosaminidase viability assay, SKMEL-28", "format": "cell-based", "settings": "Homo sapiens, SK-MEL-28, read-out: IC50 SKMEL-28, text", "method_in_brief": "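Cells in 96-well plates grown overnight, then treated 48 h with compound at 0–50 µM. Wells washed with PBS. Hexosaminidase substrate added for 30 min at 37 °C, followed by developer; absorbance read at 405 nm. Percent viability = (treated absorbance/control absorbance) × 100.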"}, "HDAC1": {"biological_target": "HDAC1 (Homo sapiens, UniProt Q13547)", "sequence (Q13547 whole entry, species assumed)": "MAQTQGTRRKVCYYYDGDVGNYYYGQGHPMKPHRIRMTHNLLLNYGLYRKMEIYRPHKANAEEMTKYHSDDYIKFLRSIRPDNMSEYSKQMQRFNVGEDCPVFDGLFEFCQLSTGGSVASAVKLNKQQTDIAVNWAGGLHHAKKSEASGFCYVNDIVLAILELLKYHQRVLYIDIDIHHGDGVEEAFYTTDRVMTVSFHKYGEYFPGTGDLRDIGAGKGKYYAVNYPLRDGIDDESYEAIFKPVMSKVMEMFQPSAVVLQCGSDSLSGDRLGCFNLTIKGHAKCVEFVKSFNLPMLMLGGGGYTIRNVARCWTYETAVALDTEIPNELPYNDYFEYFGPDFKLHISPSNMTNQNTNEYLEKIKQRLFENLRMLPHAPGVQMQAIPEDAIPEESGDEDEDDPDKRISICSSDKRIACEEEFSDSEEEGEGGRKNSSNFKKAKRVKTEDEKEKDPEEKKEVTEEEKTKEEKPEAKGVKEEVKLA", "assay": "HDAC inhibition, HDAC1", "format": "biochemical", "settings": "up to 100 μM, data not shown"}, "HDAC2": {"biological_target": "HDAC2 (Homo sapiens, UniProt Q92769)", "sequence (Q92769 whole entry)": "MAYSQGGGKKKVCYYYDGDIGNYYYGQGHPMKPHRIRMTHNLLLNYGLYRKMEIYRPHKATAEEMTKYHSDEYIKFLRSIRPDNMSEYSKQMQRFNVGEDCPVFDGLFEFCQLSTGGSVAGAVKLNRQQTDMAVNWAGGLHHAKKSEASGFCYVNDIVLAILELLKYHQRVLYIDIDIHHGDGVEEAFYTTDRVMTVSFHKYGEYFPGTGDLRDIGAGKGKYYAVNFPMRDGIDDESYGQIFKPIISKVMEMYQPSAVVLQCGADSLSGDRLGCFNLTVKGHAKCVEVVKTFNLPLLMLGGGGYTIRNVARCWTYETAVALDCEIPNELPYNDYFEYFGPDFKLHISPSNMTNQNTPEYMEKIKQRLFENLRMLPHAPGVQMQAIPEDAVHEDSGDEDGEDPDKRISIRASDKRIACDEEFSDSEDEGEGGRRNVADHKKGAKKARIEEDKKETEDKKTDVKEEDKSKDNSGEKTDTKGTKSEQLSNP", "assay": "HDAC inhibition, HDAC2", "format": "biochemical", "settings": "up to 100 μM, data not shown"}, "HDAC6": {"biological_target": "T1, HDAC6 (Homo sapiens, UniProt Q9UBN7)", "T1 sequence (Q9UBN7 1-1215)": "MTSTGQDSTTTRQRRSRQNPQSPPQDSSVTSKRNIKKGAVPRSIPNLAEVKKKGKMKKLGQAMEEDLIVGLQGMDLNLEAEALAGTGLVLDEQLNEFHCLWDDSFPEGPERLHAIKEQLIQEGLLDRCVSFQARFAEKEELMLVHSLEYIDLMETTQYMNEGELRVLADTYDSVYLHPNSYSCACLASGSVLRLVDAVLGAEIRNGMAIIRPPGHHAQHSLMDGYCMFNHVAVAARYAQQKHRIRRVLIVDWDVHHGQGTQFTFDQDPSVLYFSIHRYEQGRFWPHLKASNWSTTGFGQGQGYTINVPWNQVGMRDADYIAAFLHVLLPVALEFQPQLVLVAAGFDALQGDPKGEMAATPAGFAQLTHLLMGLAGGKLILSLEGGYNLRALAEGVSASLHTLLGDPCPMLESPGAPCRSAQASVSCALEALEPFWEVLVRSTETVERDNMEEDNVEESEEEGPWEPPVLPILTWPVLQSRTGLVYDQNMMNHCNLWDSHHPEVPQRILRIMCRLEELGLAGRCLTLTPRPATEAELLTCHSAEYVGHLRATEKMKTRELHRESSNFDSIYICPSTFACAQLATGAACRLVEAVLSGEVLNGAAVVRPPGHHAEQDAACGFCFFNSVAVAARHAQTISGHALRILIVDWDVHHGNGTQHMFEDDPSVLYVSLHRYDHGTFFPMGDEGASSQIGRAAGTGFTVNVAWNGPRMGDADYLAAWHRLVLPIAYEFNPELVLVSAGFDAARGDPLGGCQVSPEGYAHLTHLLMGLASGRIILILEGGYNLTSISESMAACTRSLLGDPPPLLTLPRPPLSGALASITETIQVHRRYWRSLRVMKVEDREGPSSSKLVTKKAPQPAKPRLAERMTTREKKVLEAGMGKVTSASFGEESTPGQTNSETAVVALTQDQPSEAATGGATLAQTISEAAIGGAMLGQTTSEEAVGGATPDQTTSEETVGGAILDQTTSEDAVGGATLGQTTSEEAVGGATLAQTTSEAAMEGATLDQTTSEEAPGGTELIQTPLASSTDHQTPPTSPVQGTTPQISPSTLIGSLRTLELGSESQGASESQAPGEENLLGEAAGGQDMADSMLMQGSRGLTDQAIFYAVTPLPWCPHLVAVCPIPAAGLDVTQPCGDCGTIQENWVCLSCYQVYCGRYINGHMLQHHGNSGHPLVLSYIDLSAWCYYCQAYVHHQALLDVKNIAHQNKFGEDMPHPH", "assay": "HDAC inhibition, HDAC6", "format": "biochemical", "settings": "up to 100 μM, data not shown"}, "M14 cells": {"test_system": "M14 cells", "assay": "ApoTox-Glo triplex assay", "format": "cell-based", "settings": "for cytotoxicity response / effect on cell viability (live cell protease): early time point (4 h); for time of caspase activity spike: time points 4, 24, 48, 72 h", "method_in_brief": "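M14 #5 cells, 1250/well in serum-free DMEM, preincubated 4 h at 37 °C, 5% CO2. Compounds (1:3 serial dilutions) incubated 4, 24, 48 and 72 h alongside ionomycin, terfenadine and panobinostat controls. Viability/cytotoxicity reagent (400 µM GF-AFC, 400 µM bis-AAF-R110 in reagent) 30 min at 37 °C; fluorescence Ex400/Em505 (live-cell protease) and Ex485/Em520 (dead-cell protease). Then Caspase-Glo 3/7, 30 min at room temperature, luminescence.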"}, "[2]": {"test_system": "melanoma cells with mutated Q61LNRAS and wild-type BRAF (M202 and M207)", "settings": "up to 10 μM; cited from earlier work"}, "[3]": {"test_system": "A549 nonsmall cell lung cancer cell line", "assay": "CellTiter-Glo viability assay, A549 cells", "format": "cell-based", "settings": "Homo sapiens, A549, read-out: Inhibition % @ 100 μM A549", "method_in_brief": "as §1"}},
  "data": [
    {"smiles": "O=C1NC[C@H](Cc2ccccc2)N(C[C@@H]2CCCN2C[C@H](Cc2ccccc2)N2C[C@H](Cc3ccc(O)cc3)N(CCC34CC5CC(CC(C5)C3)C4)C(=O)C2=O)C1=O", "note": "[Compound 2155-18]", "values": [
      {"measurement": "IC50", "setting": "M14 melanoma cell line; Homo sapiens, M14, read-out: IC50 M14, Table 3, mean of three ± SD", "value": "890 ± 70", "unit": "nM"},
      {"measurement": "IC50", "setting": "[1]", "value": "890 ± 70", "unit": "nM"},
      {"measurement": "HDAC1 inhibition", "setting": "HDAC1", "value": "lack of HDAC inhibition"},
      {"measurement": "HDAC2 inhibition", "setting": "HDAC2", "value": "lack of HDAC inhibition"},
      {"measurement": "HDAC6 inhibition", "setting": "HDAC6", "value": "lack of HDAC inhibition"}
    ]},
    {"smiles": "O=C1NC[C@H](Cc2ccccc2)N(C[C@@H]2CCCN2C[C@@H](CC2CCCCC2)N2C[C@H](Cc3ccc(O)cc3)N(CCc3ccccc3)C(=O)C2=O)C1=O", "note": "[Compound 2155-14]", "values": [
      {"measurement": "inhibition of M14 cell viability at highest tested concentration", "setting": "M14 melanoma cell line; 100 μM", "value": "not able to inhibit M14 cell viability fully"},
      {"measurement": "cytotoxicity response", "setting": "M14 cells", "value": "no markers for apoptosis and cytotoxicity"},
      {"measurement": "effect on cell viability (live cell protease)", "setting": "M14 cells", "value": "no effect on cell viability"},
      {"measurement": "time of caspase activity spike", "setting": "M14 cells", "value": 24, "unit": "h"},
      {"measurement": "HDAC1 inhibition", "setting": "HDAC1", "value": "lack of HDAC inhibition"},
      {"measurement": "HDAC2 inhibition", "setting": "HDAC2", "value": "lack of HDAC inhibition"},
      {"measurement": "HDAC6 inhibition", "setting": "HDAC6", "value": "lack of HDAC inhibition"}
    ]},
    {"smiles": "CCC[C@H]1CNC(=O)C(=O)N1C[C@@H]1CCCN1C[C@@H](CC1CCCCC1)N1C[C@H](Cc2ccc(O)cc2)N(CCc2ccccc2)C(=O)C1=O", "note": "[Compound 2155-17]", "values": [
      {"measurement": "selectivity for M14 over A549 cells", "setting": "M14 melanoma cell line; ratio of IC50", "value": "approximately 5 fold"},
      {"measurement": "selectivity for M14 over CHO-K1 cells", "setting": "M14 melanoma cell line; ratio of IC50", "value": "more than 10 fold"}
    ]},
    {"smiles": "C[C@H](CCC(=O)O)C[C@H](C)C[C@H](C)C(=O)/C=C(\\O)[C@H](C)C[C@H](C)C/C=C/[C@@H](C)[C@@H](O)[C@@H](C)[C@@H](O)C[C@@H]1CC[C@@](C)([C@H]2CC[C@@](C)([C@@H](C)O)O2)O1", "note": "[ionomycin]", "values": [
      {"measurement": "cytotoxicity response", "setting": "M14 cells", "value": "strong cytotoxicity response"},
      {"measurement": "effect on cell viability (live cell protease)", "setting": "M14 cells", "value": "dose-dependent loss of viability"},
      {"measurement": "time of caspase activity spike", "setting": "M14 cells", "value": "did not induce a spike in caspase activity"}
    ]},
    {"smiles": "CC(C)(C)c1ccc(C(O)CCCN2CCC(C(O)(c3ccccc3)c3ccccc3)CC2)cc1", "note": "(centres unmarked) [terfenadine]", "values": [
      {"measurement": "cytotoxicity response", "setting": "M14 cells", "value": "cytotoxicity spike"},
      {"measurement": "effect on cell viability (live cell protease)", "setting": "M14 cells", "value": "early loss of cell viability"},
      {"measurement": "time of caspase activity spike", "setting": "M14 cells", "value": "4 to 24", "unit": "h"}
    ]},
    {"smiles": "CCCS(=O)(=O)Nc1ccc(F)c(C(=O)c2c[nH]c3ncc(-c4ccc(Cl)cc4)cc23)c1F", "note": "[vemurafenib]", "values": [
      {"measurement": "activity against M202 and M207 melanoma cells", "setting": "[2]", "value": "inactive"}
    ]},
    {"smiles": "Cc1[nH]c2ccccc2c1CCNCc1ccc(/C=C/C(=O)NO)cc1", "note": "[panobinostat]", "values": [
      {"measurement": "cytotoxicity response", "setting": "M14 cells", "value": "no effect"},
      {"measurement": "effect on cell viability (live cell protease)", "setting": "M14 cells", "value": "no effect"},
      {"measurement": "time of caspase activity spike", "setting": "M14 cells", "value": "24 to 48", "unit": "h"}
    ]},
    {"smiles": "CCC[C@@H]1CNC(=O)C(=O)N1C[C@@H]1CCCN1C[C@H](Cc1ccc(O)cc1)N1C[C@@H](Cc2ccc(O)cc2)N(CC(CC)c2ccccc2)C(=O)C1=O", "note": "(some centres unmarked) [Compound 2]", "values": [
      {"measurement": "inhibition at 100 µM", "setting": "M14 melanoma cell line; Homo sapiens, M14, read-out: Inhibition % @ 100 μM M14", "value": "14 ± 3", "unit": "%"},
      {"measurement": "inhibition at 100 µM", "setting": "[3]", "value": 0, "unit": "%"}
    ]}
  ]
}
